Test results taken from ChEMBL document CHEMBL4376807, “Hydroxamic Acid Derivatives of β-Carboline/Hydroxycinnamic Acid Hybrids Inducing Apoptosis and Autophagy through the PI3K/Akt/mTOR Pathways” (J Nat Prod, 2019).
Active and inactive are the calls of the source. The calls are words filed in the database; no cut-off is given here.

What was measured:
[1] = tested on: L02; assay: Cytotoxicity against human LO2 cells after 72 hrs by MTT assay; type: functional, cell-based; settings: L02, 72 h
Outline: (§1)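 Cells grown in DMEM with 10% heat-inactivated FBS, penicillin/streptomycin, 37 °C, 5% CO2. Seeded at 10^4 cells/mL overnight, then exposed to a range of compound concentrations for 72 h; 0.1% DMSO negative control. MTT (5 mg/mL stock) added, absorbance read at 570 nm; percent inhibition from three independent experiments, mean ± SD.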

[2] = tested on: Bel7402/5-FU; assay: Antiproliferative activity against human Bel7402/5-FU cells at 0.2 to 5 uM after 72 hrs by MTT assay; type: functional, cell-based; outline: as §1
[3] = tested on: SMMC-7721; assay: Antiproliferative activity against human SMMC7721 cells after 72 hrs by MTT assay; type: functional, cell-based; settings: SMMC-7721, 72 h
[4] = molecular target: Histone deacetylase 1 (Homo sapiens, UniProt Q13547); assay: Inhibition of HDAC1 (unknown origin) using Boc-Lys (Ac)-AMC as substrate incubated for 60 mins by fluorimetric assay
[5] = tested on: Bel-7402; assay: Induction of apoptosis in human Bel7402 cells assessed as annexin-V positive cells at 5 uM after 72 hrs by Annexin-V/PI staining based flow cytometry relative to control; type: functional
Outline: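 Bel7402 cells (10 000) cultured overnight, then exposed to compound at 1.0 or 5.0 μM, or vehicle, for 72 h. Harvested, stained with annexin-V APC and 7-AAD for 15 min. Apoptotic percentage measured by flow cytometry (APC ex 633/em 660 nm; 7-AAD ex 488/em 647 nm). Three separate assays, mean ± SD.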

[6] = tested on: Bel-7402; assay: Induction of apoptosis in human Bel7402 cells assessed as increase in cleaved caspase-3 level at 5 uM after 72 hrs by Western blot analysis; type: functional, cell-based
Outline: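 Subconfluent Bel7402 cells (1.5 × 10^5/mL) exposed to vehicle or compound for 72 h, then lysed. Lysates (0.05 mg/lane) run on 12% SDS-PAGE, transferred to nitrocellulose, blocked in 5% nonfat milk. Probed for Bax, Bcl-2, cleaved caspase-3 and cleaved PARP, with HRP secondary and chemiluminescence. Levels normalized to β-actin; three separate assays, mean ± SD.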

[7] = tested on: Bel-7402; assay: Induction of autophagy in human Bel7402 cells assessed as accumulation of autophagic vacuoles at 5 uM after 24 hrs by acridine orange staining based fluorescence microscopic method; type: functional, cell-based
Outline: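 Bel7402 cells (10 000) cultured overnight, then exposed to compound at 1.0 or 5.0 μM, or vehicle. Stained with 1 mg/mL acridine orange for 15−20 min, then dye removed. Red versus green fluorescence viewed by fluorescence microscopy at 400×. Representative images from three independent experiments.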

[8] = tested on: Bel-7402; assay: Induction of autophagy in human Bel7402 cells assessed as downregulation of p62 level at 1 to 5 uM after 24 to 72 hrs by Western blot analysis; type: functional, cell-based
Outline: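 Bel7402 cells (1.5 × 10^5/mL) exposed to compound at indicated doses, or vehicle, for 24 or 72 h. Lysates (0.05 mg/lane) separated on 12% SDS-PAGE, blotted to nitrocellulose, blocked in 5% milk. Probed with anti-LC3, anti-p62 and anti-beclin-1, HRP secondary, chemiluminescent detection. Levels quantified relative to β-actin; three separate assays, mean ± SD.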

Histone deacetylase 1, sequence (Q13547 whole entry): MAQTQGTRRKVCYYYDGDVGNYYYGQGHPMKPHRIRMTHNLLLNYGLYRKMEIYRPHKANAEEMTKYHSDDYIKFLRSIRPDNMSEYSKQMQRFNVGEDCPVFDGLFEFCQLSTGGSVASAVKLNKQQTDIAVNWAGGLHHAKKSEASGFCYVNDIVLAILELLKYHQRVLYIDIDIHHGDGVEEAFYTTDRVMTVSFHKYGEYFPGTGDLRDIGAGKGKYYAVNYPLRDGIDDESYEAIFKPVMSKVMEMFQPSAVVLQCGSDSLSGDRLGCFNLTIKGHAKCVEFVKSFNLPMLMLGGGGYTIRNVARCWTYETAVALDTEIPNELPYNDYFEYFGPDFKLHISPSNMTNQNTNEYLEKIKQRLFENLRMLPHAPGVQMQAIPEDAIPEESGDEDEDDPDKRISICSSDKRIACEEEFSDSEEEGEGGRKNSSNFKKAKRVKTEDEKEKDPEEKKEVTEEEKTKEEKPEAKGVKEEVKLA

IC50 [3]: 2.9 µM
IC50 [4]: 0.027 µM
SMILES: COc1ccc(-c2nc(NCCCOc3ccc(/C=C/C(=O)NO)cc3OC)cc3c2[nH]c2ccccc23)cc1
IC50 [1]: > 25 µM
Activity [2]: Active
Activity [5]: 73.8%
Activity [6]: Active
Activity [7]: Active
Activity [8]: Active
